Molecules are shown by their SMILES. Values without a mark were called inactive. Results filed as inconclusive are left out. Calls of active or inactive are those of the source.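 The calls were made as follows, unless noted: active = RAM network inhibition above 8.4% in each of two replicates, 3 SD over the compound average; inconclusive = above 8.4% inhibition in only one replicate; inactive = 8.4% inhibition or less in each replicate.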

This note sets out measurements from PubChem BioAssay.

The nature of experiment [1]: OD615 S. cerevisiae growth inhibition, permissive medium, pilot counter-assay, permissive growth control for S. cerevisiae lifespan shortening project (AID 705;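 active = growth inhibition above 25% in both replicates, a cutoff set 3 SD above the mean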). To be noted: OD615, 24 h, at 10 µM, active compounds read high. A digest of the protocol:
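System: Engineered DeaD yeast | Buffer or medium: SC raffinose/galactose permissive medium | Incubation: Cells pre-grown 4 h, then 24 h compound exposure, 30 °C humidified | Measured by: Absorbance (optical density) at 615 nm | Read-out: Reduction in yeast growth (OD615)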

Experiment [2] can be described thus: Restrictive medium S. cerevisiae growth inhibition, OD615, pilot screen of yeast lifespan reduction project, restrictive growth control (AID 706;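 active = growth inhibition above a set limit, 3 SD over mean compound inhibition, in both replicates, cut at about 43% in these data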;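 also: modified DeaD lifespan yeast strain shifted to restrictive glucose medium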). To be noted: OD615, 48 h, at 10 µM, active compounds read high. The method, boiled down:
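Material: modified S. cerevisiae; Medium: glucose-based CSMM-D restrictive medium; Compound dosing: one concentration, 10 µM final, 0.25% DMSO; Incubation: 48 h compound exposure at 30 °C; Measured by: OD615.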

Experiment [3] in a line: viability gain of MRP-1-high H69AR cells under doxorubicin, pilot screen, MRP-1 activator project, CellTiter-Glo, duplicate (AID 807;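 active = viability increase at or above a cutoff of the median across tested compounds plus 3 SD, cut at about 8.5% in these data, passing the limit was not always enough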;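 also: compound pretreatment 18-22 h then 72 h combined with doxorubicin; 0% = doxorubicin alone and 100% = vehicle without doxorubicin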). The following applies: H69AR viability with doxorubicin, CellTiter-Glo luminescence; at 10 µM; active compounds read high. (In general: Cellular ATP, detected with luciferase, serves as a proxy for viable cell number.)
A short description of experiment [4]: growth suppression of beta-catenin knockout HCT116, pilot screen, human colon tumor cells (AID 823;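 active = cell viability at or below a set limit in both duplicate runs, the limit being the all-compound median minus 4 SD, cut at about 23% in these data, passing the limit was not always enough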;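 also: 0% = wells killed by 20 µM Hyamine and 100% = untreated DMSO cell wells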). To be noted: CellTiter-Glo, 60 h, at 10 µM, active compounds read low.
The nature of experiment [5]: growth suppression of PTEN-deleted HCT116, pilot screen, cell-based, HCT116 clonal line, CellTiter-Glo (AID 824;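 active = viability at or below 27.92% in each of two runs, the all-compound median minus 4 SD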;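 also: 0% = 20 µM Hyamine control and 100% = vehicle cell control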). The following applies: 60 h, at 10 µM, active compounds read low.
Experiment [6] in a line: inhibitors of the yeast RAM network, pilot screen, dse1pr::URA3 reporter, 5-FOA selection (AID 869;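 active = inhibition over a set limit, the all-compound mean plus 3 SD, in both replicate runs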;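 also: 0% = DMSO wells with no growth and 100% = 10 µM 1-NA-PP1 with full growth; RAM network block rescues cells from 5-FOA so hits raise OD615 growth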). The following applies: S. cerevisiae dse1pr::URA3 5-FOA growth, OD615, 2 d; at 10 µM; active compounds read high; strain carries analog-sensitive mutant Cbk1 kinase.
Experiment [7] in a line: RAM signaling pathway blockade in yeast – S. cerevisiae, Pdr1DBD-CYC8 efflux-inhibited sensitized strain, primary screen (AID 1298).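 Also: 0% = DMSO untreated cells without growth and 100% = 10 µM 1-NA-PP1 full growth; higher means more yeast growth rescued from 5-FOA killing.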 To be noted: S. cerevisiae cbk1-as DSE1-URA3 strain, 5-FOA growth OD615, 2 d; at 50 µM; active compounds read high.

For `CCOC(=O)N1CCC(Nc2c(OCC)c(=O)c2=O)CC1`, the growth inhibition in experiment [1] is -10.2%; in experiment [2], 10.1%. Moreover, the viability increase in experiment [3] was -0.57%. Also, the viability (in general, a read-out of living cells in per cent, often relative to untreated cells) in experiment [4] is 102%; in experiment [5] it was 96.4%. In experiment [6], the inhibition (in general, the relative decrease from the control value, in per cent) is 1.31%. Besides, the RAM network inhibition in experiment [7] was 5.22%.

On to `O=C(Nc1ccc(Oc2ccc(NC(=O)C3CCCO3)cc2)cc1)C1CCCO1` (configuration not stated), for which the growth inhibition was -2.75% in experiment [1] and -11% in experiment [2]. In addition, the viability increase in experiment [3] is -5.07%. In addition, the viability in experiment [4] was 85.7%; in experiment [5] it was 96.7%. Besides, in experiment [6], the inhibition was 3.62%. In addition, in experiment [7], the RAM network inhibition was -0.11%.

Turning to `CC1CC(C)(C)Nc2ccc(OC(=O)c3ccco3)cc21` (configuration not stated), the growth inhibition in experiment [1] is 7.66%; in experiment [2] it was 5.69%. Moreover, in experiment [3], the viability increase was -7.85%. Moreover, the viability is 1.57% (active) in experiment [4] and 1.59% (active) in experiment [5]. Further, the inhibition in experiment [6] was 0.51%. The RAM network inhibition in experiment [7] is 3.36%.

Regarding `COc1ccc(C(=O)Nc2ccccc2C(=O)NCCCn2ccnc2)cc1`, the results for the growth inhibition in experiment [1] and in experiment [2] were -1.82% and -2.64%, respectively. Moreover, the viability increase in experiment [3] was -0.82%. The viability was 95.1% in experiment [4] and 92.9% in experiment [5]. Also, the inhibition in experiment [6] was 0.715%. The RAM network inhibition in experiment [7] was 2.86%.

As for `CC(C)(C)c1nc(CN2CCCCC2)cc(CN2CCCCC2)c1O`, the growth inhibition in experiment [1] is -13.8%; in experiment [2] it was -12.6%. Moreover, the viability increase in experiment [3] was -5.26%. The viability was 70.8% in experiment [4] and 76.2% in experiment [5]. In addition, in experiment [6], the inhibition was 0.505%. In experiment [7], the RAM network inhibition was 1.19%.

On to `COCCn1c(SCC(=O)OCc2ccccc2)nc2c1c(=O)[nH]c(=O)n2C`, for which the growth inhibition in experiment [1] was 4.3%; in experiment [2], 1.99%. Further, the viability increase in experiment [3] is 1.83%. Moreover, the figures for the viability in experiment [4] and in experiment [5] were 98.6% and 105%, respectively. Besides, in experiment [6], the inhibition is 0.815%. Besides, the RAM network inhibition in experiment [7] was 5.05%.

As to `CCOC(=O)N1CCN(C(=O)CCSc2ccccc2)CC1`, the growth inhibition in experiment [1] was 2.04%; in experiment [2], 2.15%. Further, the viability increase in experiment [3] was 0.84%. Further, the viability in experiment [4] is 99.7%; in experiment [5], 97%. Besides, in experiment [6], the inhibition was 0.07%. The RAM network inhibition in experiment [7] is 0.95%.

On to `Cn1c(=O)c2c(SCc3cccnc3)nc(C3CC3)nc2n(C)c1=O`, for which the growth inhibition in experiment [1] is 1.77%; in experiment [2], -1.23%. Also, the viability increase in experiment [3] is 0.27%. Further, the viability was 94.5% in experiment [4] and 83.4% in experiment [5]. Moreover, the inhibition in experiment [6] was -0.18%. Also, the RAM network inhibition in experiment [7] is -1.65%.

On to `CCc1ccccc1N1CC23C=CC(O2)C(C(=O)OC)C3C1=O` (configuration not stated), for which the growth inhibition was -17.5% in experiment [1] and -18.8% in experiment [2]. The viability increase in experiment [3] is -0.91%. In addition, the figures for the viability in experiment [4] and in experiment [5] were 92.7% and 99%, respectively. For the same compound, the inhibition in experiment [6] is 0.9%. Besides, the RAM network inhibition in experiment [7] is 5.27%.

Turning to `O=C(NC1CCCc2ccccc21)C1CCN(c2c(N3CCCC3)c(=O)c2=O)CC1` (configuration not stated), the growth inhibition in experiment [1] is -5.2%; in experiment [2] it was -2.66%. Moreover, the viability increase in experiment [3] was -3.06%. For the same compound, the viability in experiment [4] was 92.4%; in experiment [5], 90%. The inhibition in experiment [6] was 1.51%. In addition, the RAM network inhibition in experiment [7] is -0.37%.

Consider `CC1c2[nH]c3ccccc3c2CCN1S(C)(=O)=O` (configuration not stated), for which the values for the growth inhibition in experiment [1] and in experiment [2] were 2.66% and 14.2%, respectively. For the same compound, the viability increase in experiment [3] was -0.49%. For the same compound, the viability is 98.4% in experiment [4] and 90.8% in experiment [5]. Also, the inhibition in experiment [6] was 0.31%. For the same compound, the RAM network inhibition in experiment [7] is 0.57%.

On to `Cc1ccc(C)c(N2CCN(C(=O)CCc3nc4ccccc4[nH]3)CC2)c1`, for which the growth inhibition in experiment [1] is 6.2%; in experiment [2], 7.36%. The viability increase in experiment [3] was 1.46%. Further, the viability was 80.9% in experiment [4] and 90.4% in experiment [5]. In addition, the inhibition in experiment [6] was -0.165%. For the same compound, the RAM network inhibition in experiment [7] is -0.77%.

Consider `CCCCC(=O)Nc1ccc2c(c1)C(=O)NC2=O`, for which the growth inhibition was -2.94% in experiment [1] and -3.99% in experiment [2]. Also, the viability increase in experiment [3] was 0.07%. Moreover, the values for the viability in experiment [4] and in experiment [5] were 101% and 94.5%, respectively. Besides, in experiment [6], the inhibition was 2.62%. Moreover, the RAM network inhibition in experiment [7] was 2.45%.

Take `COc1ccccc1NC(=O)CSc1nnc(Cn2c(=O)sc3ccccc32)n1C`: the values for the growth inhibition in experiment [1] and in experiment [2] were -3.61% and 5.22%, respectively. Also, in experiment [3], the viability increase was -4.11%. The viability is 100% in experiment [4] and 87.9% in experiment [5]. Besides, the inhibition in experiment [6] is 2.21%. For the same compound, the RAM network inhibition in experiment [7] was 4.37%.

As for `Cc1noc(/C=C/N(C)C)c1S(=O)(=O)N1CCN(c2ccccc2)CC1`, the growth inhibition in experiment [1] is -14.8%; in experiment [2], -3.67%. Besides, in experiment [3], the viability increase is -2.94%. For the same compound, the viability in experiment [4] was 95.9%; in experiment [5], 90.8%. Moreover, the inhibition in experiment [6] is 2.37%. The RAM network inhibition in experiment [7] is 7.31%.

For `CCOC(=O)C(C)Sc1ncnc2nc[nH]c12` (configuration not stated), the figures for the growth inhibition in experiment [1] and in experiment [2] were -1.5% and -25.9%, respectively. Further, the viability increase in experiment [3] is -1.35%. In addition, the viability is 98.8% in experiment [4] and 99.2% in experiment [5]. Also, in experiment [6], the inhibition was 1.11%. In experiment [7], the RAM network inhibition is 3.25%.
